Activity calls are given as the source filed them. No cut-off for these calls is given here.
Legend:
[1] = tested on: MDA-MB-435; assay: Induction of apoptosis in human MDA-MB-435 cells assessed as viable cells at 1 uM after 24 hrs by annexin-V FITC/propidium iodide staining-based flow cytometry (reference value: 98.62 +/- 0.25%); assay type: functional; details: MDA-MB-435, 24 h, read-out: Activity
Outline: (§1)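 MDA-MB-435 cells treated 24 h, stained with annexin V-FITC/PI per kit instructions, analysed by flow cytometry. Quadrant statistics: lower right taken as apoptotic, upper right as necrotic or post-apoptotic necrotic. Representative of three similar experiments.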

[2] = tested on: MDA-MB-435; assay: Induction of apoptosis in human MDA-MB-435 cells assessed as early apoptotic cells at 0.5 uM after 24 hrs by annexin-V FITC/propidium iodide staining-based flow cytometry (reference value: 0.61 +/- 0.24%); assay type: functional; outline: as §1
[3] = tested on: MDA-MB-435; assay: Induction of apoptosis in human MDA-MB-435 cells assessed as nuclear fragmentation at 0.25 to 1 uM by DAPI staining-based fluorscence microscopy; assay type: functional, cell-based
Outline: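 Treated MDA-MB-435 cells washed in ice-cold PBS, fixed 20 min in 4% paraformaldehyde, stained 30 min at 37 °C with DAPI (50 µg/mL) containing 100 µg/mL RNase A. After PBS washes, examined by fluorescence microscopy (excitation 340 nm, emission 488 nm).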

[4] = tested on: MDA-MB-435; assay: Cell cycle arrest in human MDA-MB-435 cells assessed as increase in cyclin B1 expression at 0.25 to 1 uM after 12 to 24 hrs by Western blotting analysis; assay type: functional, cell-based
Outline: (§2)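 Treated MDA-MB-435 cells lysed in ice-cold Tris-HCl pH 7.4 buffer with Triton, phosphatase and protease inhibitors. Lysates clarified, boiled in SDS loading buffer, run on 8-12% SDS-PAGE and blotted. Membranes blocked in 5% skim milk, probed with primary antibodies, then peroxidase secondaries with ECL detection. β-actin as loading control.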

[5] = tested on: MDA-MB-435; assay: Induction of DNA damage in human MDA-MB-435 cells assessed as phosphorylation of ATM at Ser1981 at 0.5 uM after 12 hrs by Western blotting analysis; assay type: functional, cell-based; outline: as §2
[6] = tested on: MDA-MB-435; assay: Cell cycle arrest in human MDA-MB-435 cells assessed as accumulation at S phase at 1 uM after 24 hrs by propidium iodide staining-based flow cytometry (reference value: 57.11%); assay type: functional
[7] = tested on: MDA-MB-435; assay: Cell cycle arrest in human MDA-MB-435 cells assessed as accumulation at sub-G1 phase at 0.5 uM after 24 hrs by propidium iodide staining-based flow cytometry (reference value: 0.79%); assay type: functional
[8] = tested on: MDA-MB-435; assay: Cell cycle arrest in human MDA-MB-435 cells assessed as accumulation at G2/M phase at 0.25 uM after 24 hrs by propidium iodide staining-based flow cytometry (reference value: 14.05%); assay type: functional
[9] = tested on: MDA-MB-435; assay: Cell cycle arrest in human MDA-MB-435 cells assessed as accumulation at G1 phase at 0.25 uM after 24 hrs by propidium iodide staining-based flow cytometry (reference value: 28.06%); assay type: functional
[10] = tested on: A549; assay: Cytotoxicity against human A549 cells assessed as growth inhibition after 72 hrs by MTT assay; assay type: functional, cell-based
Outline: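 MTT assay: cells treated in triplicate with a range of concentrations for 72 h at 37 °C, 5% CO2. Medium replaced, MTT (5 mg/mL) added for 4 h, then SDS/isobutanol/HCl solubiliser overnight. Absorbance read at 590 nm. Inhibition calculated against control and blank wells; IC50 is concentration giving 50% growth inhibition; three independent experiments.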

[11] = target: DNA topoisomerase 2-alpha (Homo sapiens) (UniProt P11388); assay: Inhibition of recombinant human DNA topoisomerase 2-alpha assessed as supression of kDNA decatenation at 100 uM after 30 mins by agarose gel electrophoresis
Sequence of DNA topoisomerase 2-alpha (Homo sapiens) (P11388 whole entry): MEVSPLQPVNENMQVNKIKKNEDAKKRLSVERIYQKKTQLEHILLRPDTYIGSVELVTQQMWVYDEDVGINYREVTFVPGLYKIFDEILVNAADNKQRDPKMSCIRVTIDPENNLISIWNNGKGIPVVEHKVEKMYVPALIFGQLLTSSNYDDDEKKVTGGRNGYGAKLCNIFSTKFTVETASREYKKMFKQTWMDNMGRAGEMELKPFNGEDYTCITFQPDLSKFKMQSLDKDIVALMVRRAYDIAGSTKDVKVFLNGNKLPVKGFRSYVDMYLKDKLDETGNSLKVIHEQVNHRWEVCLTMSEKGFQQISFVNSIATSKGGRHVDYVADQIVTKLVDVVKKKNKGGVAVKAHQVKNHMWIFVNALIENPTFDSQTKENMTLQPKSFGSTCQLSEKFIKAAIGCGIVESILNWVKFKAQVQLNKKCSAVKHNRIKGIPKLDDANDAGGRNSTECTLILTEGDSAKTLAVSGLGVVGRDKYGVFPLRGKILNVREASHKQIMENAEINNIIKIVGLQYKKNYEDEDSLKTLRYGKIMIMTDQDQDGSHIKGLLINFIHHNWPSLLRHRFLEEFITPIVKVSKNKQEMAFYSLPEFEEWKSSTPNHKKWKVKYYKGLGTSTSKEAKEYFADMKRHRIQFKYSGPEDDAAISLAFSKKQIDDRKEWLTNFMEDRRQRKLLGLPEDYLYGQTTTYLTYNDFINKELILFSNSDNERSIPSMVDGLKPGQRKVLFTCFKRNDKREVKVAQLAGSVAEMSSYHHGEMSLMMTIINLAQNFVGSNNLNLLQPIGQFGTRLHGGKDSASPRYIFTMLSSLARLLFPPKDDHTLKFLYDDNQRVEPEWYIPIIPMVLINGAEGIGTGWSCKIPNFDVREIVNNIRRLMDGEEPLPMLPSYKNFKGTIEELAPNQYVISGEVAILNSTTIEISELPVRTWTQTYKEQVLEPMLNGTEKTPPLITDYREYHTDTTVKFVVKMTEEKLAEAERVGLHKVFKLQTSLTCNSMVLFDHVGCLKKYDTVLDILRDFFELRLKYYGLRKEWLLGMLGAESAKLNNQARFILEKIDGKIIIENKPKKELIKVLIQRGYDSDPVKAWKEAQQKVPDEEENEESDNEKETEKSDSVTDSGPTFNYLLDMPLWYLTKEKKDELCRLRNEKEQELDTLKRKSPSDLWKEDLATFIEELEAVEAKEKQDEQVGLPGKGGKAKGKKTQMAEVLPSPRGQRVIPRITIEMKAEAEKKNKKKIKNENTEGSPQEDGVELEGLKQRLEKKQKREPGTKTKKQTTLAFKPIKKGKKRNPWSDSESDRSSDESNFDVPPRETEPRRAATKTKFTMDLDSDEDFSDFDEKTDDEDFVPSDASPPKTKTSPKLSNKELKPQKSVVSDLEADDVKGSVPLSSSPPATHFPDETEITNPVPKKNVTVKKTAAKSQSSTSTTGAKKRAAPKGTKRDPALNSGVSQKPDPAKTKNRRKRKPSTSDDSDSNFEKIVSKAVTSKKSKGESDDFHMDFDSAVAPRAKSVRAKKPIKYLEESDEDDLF
Outline: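 ATP-dependent decatenation assay: 0.20 µg kDNA with 2 units Topo IIα at 37 °C for 30 min, 20 µL. Buffer: 50 mM Tris pH 8.0, KCl, 10 mM MgCl₂, 0.5 mM ATP, 0.5 mM DTT, 30 µg/mL BSA. Stopped with 10% SDS. Agarose gel scored for kDNA versus released minicircles.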

[12] = species on record: Bos taurus; assay: Inhibition of calf thymus DNA topoisomerase 1-mediated relaxation of supercoiled pBR322 DNA at 100 uM after 30 mins by Agarose gel electrophoresis
Outline: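 Relaxation assay with 0.5 µg supercoiled pBR322 and 1 unit calf thymus Topo I, 20 µL. Buffer: 10 mM Tris–HCl pH 7.9, 150 mM NaCl, 0.1% BSA, 1 mM spermidine, 5% glycerol. Incubated 37 °C for 30 min; stopped with sarcosyl stop solution. 1% agarose gel, 5 V/cm, 2 h, TAE; ethidium bromide stain (0.5 µg/mL), UV. DMSO stocks. At least duplicate.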

[13] = species on record: Bos taurus; assay: Induction of calf thymus DNA topoisomerase 1 poisoning activity using pBR322 as substrate assessed as appearance of nicked open circular DNA at 100 uM after 30 mins by Agarose gel electrophoresis
Outline: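 Calf thymus Topo I (1 unit) with 0.5 µg pBR322 in relaxation buffer (10 mM Tris-HCl pH 7.9, 150 mM NaCl, 0.1% BSA, 1 mM spermidine, 5% glycerol), 37 °C for 30 min. Stopped with 10% SDS, digested with proteinase K (50 µg/mL) 20 min, run on ethidium bromide-containing 1% agarose gel, 5 V/cm, 2 h. Nicked open circular and linear DNA positions scored; at least duplicate.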

[14] = target: DNA topoisomerase 2-alpha (Homo sapiens) (UniProt P11388); assay: Inhibition of recombinant human DNA topoisomerase 2-alpha-mediated relaxation of supercoiled pBR322 DNA at 10 to 100 uM after 30 mins by Agarose gel electrophoresis
Outline: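 Relaxation assay with 0.5 µg supercoiled pBR322 and 1 unit recombinant human Topo IIα, 20 µL. Incubated 30 min at 30 °C; stopped with 7 mM EDTA. 1% agarose gel, 5 V/cm, 2 h, TAE; ethidium bromide stain, UV. DMSO stocks. At least duplicate.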

[15] = tested on: MDA-MB-435; assay: Induction of apoptosis in human MDA-MB-435 cells at 0.25 to 1 uM after 24 hrs by annexin-V FITC/propidium iodide staining-based flow cytometry in presence of N-acetylcysteine; assay type: functional, cell-based
[16] = tested on: MDA-MB-435; assay: Cell cycle arrest in human MDA-MB-435 cells at 0.25 to 1 uM after 24 hrs by propidium iodide staining-based flow cytometry in presence of N-acetylcysteine; assay type: functional
[17] = tested on: MDA-MB-435; assay: Induction of human apoptosis in MDA-MB-435 cells assessed as upregulation of Bak protein expression at 0.25 to 1 uM after 12 hrs by Western blotting analysis; assay type: functional, cell-based; outline: as §2
[18] = tested on: MDA-MB-435; assay: Induction of apoptosis in human MDA-MB-435 cells assessed as PARP cleavage after 12 to 24 hrs by Western blotting analysis; assay type: functional, cell-based; outline: as §2
[19] = tested on: MDA-MB-435; assay: Induction of apoptosis in human MDA-MB-435 cells assessed as decrease in procaspase 3 expression after 12 to 24 hrs by Western blotting analysis; assay type: functional, cell-based; outline: as §2
[20] = tested on: MDA-MB-435; assay: Induction of apoptosis in human MDA-MB-435 cells assessed as dead cells at 2 uM after 24 hrs by annexin-V FITC/propidium iodide staining-based flow cytometry (reference value: 0.61 +/- 0.24%); assay type: functional
[21] = tested on: MDA-MB-435; assay: Induction of apoptosis in human MDA-MB-435 cells assessed as viable cells at 2 uM after 24 hrs by annexin-V FITC/propidium iodide staining-based flow cytometry (reference value: 98.62 +/- 0.25%); assay type: functional; details: MDA-MB-435, 24 h, read-out: Activity; outline: as §1

SMILES: Oc1ccc(-c2ccc(-c3ccc(O)c(O)c3)cc2)cc1
- viability at 1 µM [1]: 76.3%
- Activity [2]: 8.01%
- Activity [3]: Active
- Activity [4]: Active
- Activity [5]: inactive
- Activity [6]: 12.58%
- Activity [7]: 4.53%
- Activity [8]: 16.24%
- Activity [9]: 34.91%
- growth inhibition (GI) [10]: Active
- inhibition [11]: Active
- inhibition [12]: Active
- Activity [13]: inactive
- inhibition [14]: Active
- Activity [15]: Active
- Activity [16]: Active
- Activity [17]: Active
- Activity [18]: Dose-dependent effect
- Activity [19]: Dose-dependent effect
- Activity [20]: 1.7%
- viability at 2 µM [21]: 71.8%
